This is an account of results in ChEMBL document CHEMBL4261484, “Design, synthesis and anticonvulsant-analgesic activity of new N-[(phenoxy)alkyl]- and N-[(phenoxy)ethoxyethyl]aminoalkanols” (Medchemcomm, 2017).

Activity calls are given as the source filed them.

Data set [1] concerns HepG2. Briefly: Cytotoxicity against human HepG2 cells assessed as effect on cell viability at 10 to 200 uM after 24 hrs by MTT assay. As to conditions: hepg2, 24 h. The data set is classed as cell-based. The method in brief: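 HepG2 cells grown in MEM with 10% FBS (37 °C, 5% CO2) and seeded at 1 × 10^4. After overnight culture, doxorubicin 10–200 μM for 24 h. MTT added for 3 h, crystals dissolved, OD 570 nm. Viability is % of control ± SEM, three independent experiments.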
(Tetrazolium assays rely on reduction of a dye to a coloured formazan, in cell work by metabolically active cells.)

The subject of data set [2] is Mus musculus. Briefly: Anticonvulsant activity in mouse assessed as increase in electroconvulsive threshold at 10 mg/kg, ip by maximal electroshock seizure threshold test relative to control. The data set is classed as functional.
Data set [3] deals with Mus musculus. Kind of data set: Anticonvulsant activity in mouse assessed as current strength required to induce tonic hind-limb extension in 50% of the animals at 10 mg/kg, ip by maximal electroshock seizure threshold test (reference value: 6.05 to 8.13 mA). The data set is classed as functional. In general terms: Protection in the maximal electroshock model is a classic sign of anticonvulsant action.

A short description of data set [4]: Neurotoxicity in ip dosed mouse assessed as motor impairment measured after 15 mins by rotarod test. The note with it: in vivo. A general note: Falling from the rotarod earlier than controls is read as motor impairment.
In data set [5] the test system is Mus musculus. Kind of data set: Anticonvulsant activity in mouse assessed as protection against subcutaneous pentylenetetrazole-induced seizures at 100 mg/kg, ip measured for 30 mins post pentylenetetrazole challenge at 0.5 hrs after compound dosing relative to control. The data set is classed as functional.
Data set [6] relates to Mus musculus. Kind of data set: Anticonvulsant activity in mouse assessed as protection against subcutaneous pentylenetetrazole-induced seizures by measuring latency time of tonic seizures at 100 mg/kg, ip measured for 30 mins post pentylenetetrazole challenge at 0.5 hrs after compound dosing (reference value: 562.8 to 614.9 secs). The data set is classed as functional.
Data set [7] deals with Mus musculus. Kind of data set: Anticonvulsant activity in mouse assessed as protection against subcutaneous pentylenetetrazole-induced seizures at 50 mg/kg, ip measured for 30 mins post pentylenetetrazole challenge at 0.5 hrs after compound dosing relative to control. The data set is classed as functional.
Data set [8] concerns Mus musculus. Kind of data set: Analgesic activity in mouse assessed as decrease in time of paw licking during phase 2 at 27 mg/kg, ip measured for 15 to 30 mins by formalin test relative to control. The data set is classed as functional. Further details: scale not given: the % may be the effect or the level left. The method in brief:
(§1)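 Formalin test in mice: 20 μL of 5% formalin injected intraplantarly into the right hind paw. Each mouse was observed alone in a glass beaker for 30 min. Time (s) spent licking or biting the injected paw was recorded at 0–5 min (acute phase) and 15–30 min (inflammatory phase).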

The subject of data set [9] is Mus musculus. Briefly: Anticonvulsant activity in mouse assessed as protection against maximal electroshock-induced seizures at 100 mg/kg, ip. The data set is classed as functional, organism-based. The gist of the method:
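Mice dosed ip; maximal seizures induced by auricular electroshock (25 mA, 500 V, 50 Hz, 0.2 s). Endpoint: hind-limb tonic extension; animals without it scored protected. Read-out is number protected over number tested.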

Data set [10] deals with Mus musculus. Kind of data set: Anticonvulsant activity in ip dosed mouse assessed as protection against maximal electroshock-induced seizures. The data set is classed as functional. The method in brief: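 Mice were dosed ip. Maximal seizures were induced by auricular electrodes (25 mA, 500 V, 50 Hz, 0.2 s). Absence of hind-limb tonic extension counted as protection. […] Motor impairment was scored on a 10 rpm rotarod, giving TD50 the same way.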

Data set [11] has as its system Mus musculus. Briefly: Anticonvulsant activity in mouse assessed as protection against subcutaneous pentylenetetrazole-induced seizures by measuring latency time of tonic seizures at 30 mg/kg, ip measured for 30 mins post pentylenetetrazole challenge at 0.5 hrs after compound dosing (reference value: 562.8 to 614.9 secs). The data set is classed as functional.
Data set [12] deals with Mus musculus. Kind of data set: Anticonvulsant activity in mouse assessed as protection against subcutaneous pentylenetetrazole-induced seizures at 30 mg/kg, ip measured for 30 mins post pentylenetetrazole challenge at 0.5 hrs after compound dosing relative to control. The data set is classed as functional.
Data set [13] in a line: Protection index, ratio of TD50 for neurotoxicity in ip dosed mouse by rotarod test to ED50 for anticonvulsant activity in mouse by maximal electroshock seizure test. The data set is classed as toxicity, organism-based. The note with it: in vivo, read-out: Ratio TD50/ED50.
The subject of data set [14] is HepG2. Briefly: Cytotoxicity against human HepG2 cells assessed as effect on cell viability at 10 to 250 uM after 24 hrs by MTT assay. The data set is classed as cell-based. As to conditions: hepg2, 24 h. The gist of the method: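 HepG2 cells grown in MEM with 10% FBS (37 °C, 5% CO2) and seeded at 1 × 10^4. After overnight culture, exposed to 10–250 μM for 24 h. MTT for 3 h, formazan dissolved, OD 570 nm. Viability is % of control ± SEM from three independent experiments.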

Data set [15] has as its system Mus musculus. Kind of data set: Toxicity in mouse at 25 mg/kg, ip measured during maximal electroshock seizure test. The data set is classed as organism-based. The note with it: in vivo.
The subject of data set [16] is Mus musculus. Briefly: Analgesic activity in mouse assessed as time of paw licking during phase 1 at 27 mg/kg, ip measured for 5 mins by formalin test (reference value: 43.89 +/- 6.64 secs). The data set is classed as functional. The gist of the method:
as §1

Data set [17] in a line: Neurotoxicity in ip dosed mouse assessed as motor impairment measured for one min by rotarod test. The note with it: in vivo. The data set is classed as toxicity, organism-based. The method in brief:
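Mice trained on an accelerating rotarod, then tested at least 24 h later after ip pretreatment, on a rod turning at 10 rpm. Neurotoxicity was scored as failure to stay on the rod for one minute. Read-out is mice impaired over mice tested.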

For data set [18], the system named is Mus musculus. Kind of data set: Toxicity in mouse at 100 mg/kg, ip measured during maximal electroshock seizure test. The data set is classed as organism-based. The note with it: in vivo.
Data set [19] can be described thus: Cytotoxicity against mouse CRL-2541 cells assessed as effect on cell viability at 10 to 250 uM after 24 hrs by MTT assay. The data set is classed as cell-based.
The subject of data set [20] is HepG2. Kind of data set: Cytotoxicity against human HepG2 cells assessed as effect on cell viability at 10 to 250 uM after 24 hrs by neutral red assay. The data set is classed as cell-based. As to conditions: hepg2, 24 h. The gist of the method:
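HepG2 cells seeded at 5 × 10^4 per well, then after 24 h given medium with 10–250 μM for 24 h. Viability by neutral red staining, OD 570 nm. Results are % of control ± SEM, three independent experiments.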

For data set [21], the system named is Mus musculus. Briefly: Toxicity in mouse assessed as effect on spontaneous activity at 27 mg/kg, ip measured for 30 mins by photoresistor actometer relative to control. The data set is classed as organism-based. The note with it: in vivo, 0.5 h. The method in brief: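 Mice dosed ip; locomotor activity by photoresistor actometers counting light-beam interruptions. Each mouse was habituated 30 min in a cage, then crossings were counted over a 30 min session. Data are mean ± SEM and % change vs control; unpaired t test.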

In data set [22] the test system is Mus musculus. Briefly: Toxicity in mouse at 30 mg/kg, ip measured during maximal electroshock seizure test. The note with it: in vivo. The data set is classed as organism-based.
The test system of data set [23] is Mus musculus. Kind of data set: Neurotoxicity in mouse assessed as motor impairment by measuring time of escaping from chimney at 27 mg/kg, ip measured for 60 secs (reference value: 8.87 +/- 1.79 secs). As to conditions: in vivo, 1 min. The data set is classed as toxicity, organism-based. The gist of the method:
(§2)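 Mice dosed ip; trained, selected animals placed in a horizontal tube 25 cm long and 2.5 cm in diameter, then tube reversed so mice must climb out backward. Read-outs: escape time (s) ± SEM and % animals losing coordination versus control. Unpaired t test.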

Data set [24] relates to Mus musculus. Briefly: Neurotoxicity in mouse assessed as motor impairment by measuring loss of coordination at 27 mg/kg, ip measured for 60 secs by chimney test relative to control. The data set is classed as toxicity, organism-based. As to conditions: in vivo, 1 min. The gist of the method:
as §2

Regarding `COc1cccc2c1C(=O)c1c(O)c3c(c(O)c1C2=O)C[C@@](O)(C(=O)CO)C[C@@H]3O[C@H]1C[C@H](N)[C@H](O)[C@H](C)O1` [DOXORUBICIN], the Activity entry in [1] was “Toxic”.
For orientation: TD50 means the dose at which the toxic effect under study appears in half of the subjects. Turning to `COC[C@@H](NC(C)=O)C(=O)NCc1ccccc1` [LACOSAMIDE], the Activity in data set [2] is on record as more than 413.22%; in [3], more than 25 mA. Besides, the TD50 at 0.25 h in data set [4] amounted to 42.5 mg/kg.
For the molecule `CCC1(C)CC(=O)NC1=O` (stereo not drawn) [ETHOSUXIMIDE], the Activity in data set [5] is given as 139.06%; in [7], 123.94%. In addition, the Time in [6] was 1470 s.
A word on the ED50: it is the dose at which the effect has come halfway, by size or by number of responders. For `Cc1ccc(OCCOCCNC(C)CO)c(C)c1` (racemic), in data set [2], the result was inactive. The Activity was 83.41% in [8]; 6.76 mA in data set [3]; 2.31% in [12]; 117.23% in data set [5]; “Non-Toxic” in data set [14]; “Non-Toxic” in data set [15]. The Activity entry in data set [18] is listed as “Non-Toxic”; in data set [19] it was “Non-Toxic”; in data set [20], “Non-Toxic”; in [21], 68.92%; in [22], “Non-Toxic”; in data set [24], 0%. The result in data set [9] was Active. Moreover, the ED50 in data set [10] stood at 27.1 mg/kg. Besides, the Time in data set [11] came to 575.8 s; in data set [16], 67.25 s; in data set [6] it was 1269 s; in [23], 6 s. Also, in data set [13], the selectivity ratio is 4.02. Besides, the TD50 at 1 min in data set [17] came to 109 mg/kg.
